# Assays:
# Assay type in all cases: functional
# Candida albicans [1] = assay: Antifungal activity against Candida albicans ATCC 90028 after 48 hrs by CLSI broth microdilution method; settings: ATCC 90028, 48 h
# How it was run: (§1)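 Yeast CLSI broth microdilution (M27-A3). Compounds dissolved in DMSO at 100× the top test concentration, then diluted as serial two-fold dilutions in RPMI 1640 to final 0.125–64. Inoculum was 1.0–1.5 × 10^3 cells mL−1, incubated at 35 °C and read for growth at 48 h. MIC is the lowest concentration giving ≥50% growth inhibition versus growth control. Reported as the median of five replicates and as the geometric mean.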
# Candida albicans [2] = assay: Antifungal activity against Candida albicans ATCC 20891 after 48 hrs by CLSI broth microdilution method; settings: ATCC 20891, 48 h; how it was run: as §1
# Candida albicans [3] = assay: Antifungal activity against Candida albicans PMC 1011 after 48 hrs by CLSI broth microdilution method; settings: PMC 1011, 48 h; how it was run: as §1
# Pichia kudriavzevii [4] = assay: Antifungal activity against Candida krusei DSM 6128 after 48 hrs by CLSI broth microdilution method; settings: DSM 6128, 48 h; how it was run: as §1
# Pichia kudriavzevii [5] = assay: Antifungal activity against Candida krusei PMC 0613 after 48 hrs by CLSI broth microdilution method; settings: PMC 0613, 48 h; how it was run: as §1
# Candida tropicalis [6] = assay: Antifungal activity against Candida tropicalis PMC 0910 after 48 hrs by CLSI broth microdilution method; settings: PMC 0910, 48 h; how it was run: as §1
# Candida tropicalis [7] = assay: Antifungal activity against Candida tropicalis DSM 11953 after 48 hrs by CLSI broth microdilution method; settings: DSM 11953, 48 h; how it was run: as §1
# Candida parapsilosis [8] = assay: Antifungal activity against Candida parapsilosis DSM 11224 after 48 hrs by CLSI broth microdilution method; settings: Lodderomyces parapsilosis, DSM 11224, 48 h; how it was run: as §1
# Candida parapsilosis [9] = assay: Antifungal activity against Candida parapsilosis ATCC 22019 after 48 hrs by CLSI broth microdilution method; settings: Lodderomyces parapsilosis, ATCC 22019, 48 h; how it was run: as §1
# Nakaseomyces glabratus [10] = assay: Antifungal activity against Candida glabrata PMC 0805 after 48 hrs by CLSI broth microdilution method; settings: PMC 0805, 48 h; how it was run: as §1
# Nakaseomyces glabratus [11] = assay: Antifungal activity against Candida glabrata PMC 0807 after 48 hrs by CLSI broth microdilution method; settings: PMC 0807, 48 h; how it was run: as §1
# Cryptococcus neoformans [12] = assay: Antifungal activity against Cryptococcus neoformans PMC 2123 after 72 hrs by CLSI broth microdilution method; settings: PMC 2123, 72 h
# How it was run: (§2)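 Cryptococcus neoformans tested by CLSI broth microdilution in RPMI 1640, with serial two-fold dilutions from DMSO stocks at 100× the top concentration, final 0.125–64. Inoculum was 1.0–1.5 × 10^3 cells mL−1 at 35 °C, with growth read at 72 h. MIC is the lowest concentration with ≥50% growth inhibition versus control. Median of five replicates, plus geometric mean.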
# Cryptococcus neoformans [13] = assay: Antifungal activity against Cryptococcus neoformans PMC 2136 after 72 hrs by CLSI broth microdilution method; settings: PMC 2136, 72 h; how it was run: as §2
# Cryptococcus neoformans [14] = assay: Antifungal activity against Cryptococcus neoformans PMC 2115 after 72 hrs by CLSI broth microdilution method; settings: PMC 2115, 72 h; how it was run: as §2
# Cryptococcus neoformans [15] = assay: Antifungal activity against Cryptococcus neoformans PMC 2103 after 72 hrs by CLSI broth microdilution method; settings: PMC 2103, 72 h; how it was run: as §2
# Cryptococcus neoformans [16] = assay: Antifungal activity against Cryptococcus neoformans PMC 2107 after 72 hrs by CLSI broth microdilution method; settings: PMC 2107, 72 h; how it was run: as §2
# Cryptococcus neoformans [17] = assay: Antifungal activity against Cryptococcus neoformans PMC 2102 after 72 hrs by CLSI broth microdilution method; settings: PMC 2102, 72 h; how it was run: as §2
# Cryptococcus neoformans [18] = assay: Antifungal activity against Cryptococcus neoformans DSM 11959 after 72 hrs by CLSI broth microdilution method; settings: DSM 11959, 72 h; how it was run: as §2
# Cryptococcus neoformans [19] = assay: Antifungal activity against Cryptococcus neoformans PMC 2111 after 72 hrs by CLSI broth microdilution method; settings: PMC 2111, 72 h; how it was run: as §2
# [20] = tested on: Trichophyton mentagrophytes; assay: Antifungal activity against Trichophyton mentagrophytes DSM 4870 after 72 hrs by CLSI broth microdilution method; settings: DSM 4870, 72 h
# How it was run: (§3)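 Dermatophytes tested by CLSI broth microdilution for filamentous fungi (M38-A2). Serial two-fold dilutions of DMSO-dissolved compound in RPMI 1640, final 0.125–64. Inoculum was 0.4–5 × 10^4 CFU mL−1, incubated at 35 °C and read at 72 h. MIC80 is the lowest concentration giving ≥80% growth inhibition versus growth control. Median of five replicates, plus geometric mean.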
# [21] = tested on: Trichophyton mentagrophytes; assay: Antifungal activity against Trichophyton mentagrophytes PMC 6515 after 72 hrs by CLSI broth microdilution method; settings: PMC 6515, 72 h; how it was run: as §3
# [22] = tested on: Trichophyton mentagrophytes; assay: Antifungal activity against Trichophyton mentagrophytes PMC 6531 after 72 hrs by CLSI broth microdilution method; settings: PMC 6531, 72 h; how it was run: as §3
# [23] = tested on: Trichophyton mentagrophytes; assay: Antifungal activity against Trichophyton mentagrophytes PMC 6509 after 72 hrs by CLSI broth microdilution method; settings: PMC 6509, 72 h; how it was run: as §3
# [24] = tested on: Trichophyton mentagrophytes; assay: Antifungal activity against Trichophyton mentagrophytes PMC 6503 after 72 hrs by CLSI broth microdilution method; settings: PMC 6503, 72 h; how it was run: as §3
# [25] = tested on: Trichophyton mentagrophytes; assay: Antifungal activity against Trichophyton mentagrophytes PMC 6552 after 72 hrs by CLSI broth microdilution method; settings: PMC 6552, 72 h; how it was run: as §3
# Nannizzia gypsea [26] = assay: Antifungal activity against Microsporum gypseum PMC 7303 after 72 hrs by CLSI broth microdilution method; settings: PMC 7303, 72 h; how it was run: as §3
# Nannizzia gypsea [27] = assay: Antifungal activity against Microsporum gypseum PMC 7331 after 72 hrs by CLSI broth microdilution method; settings: PMC 7331, 72 h; how it was run: as §3
# Nannizzia gypsea [28] = assay: Antifungal activity against Microsporum gypseum DSM 3824 after 72 hrs by CLSI broth microdilution method; settings: DSM 3824, 72 h; how it was run: as §3
# Candida albicans [29] = assay: Antifungal activity against Candida albicans PMC 1040R after 48 hrs by CLSI broth microdilution method; how it was run: as §1
# Candida albicans [30] = assay: Antifungal activity against Candida albicans PMC 1041R after 48 hrs by CLSI broth microdilution method; how it was run: as §1
# Nakaseomyces glabratus [31] = assay: Antifungal activity against Candida glabrata PMC 0850R after 48 hrs by CLSI broth microdilution method; how it was run: as §1
# Nakaseomyces glabratus [32] = assay: Antifungal activity against Candida glabrata PMC 0851R after 48 hrs by CLSI broth microdilution method; how it was run: as §1
# Nakaseomyces glabratus [33] = assay: Antifungal activity against Candida glabrata PMC 0852R after 48 hrs by CLSI broth microdilution method; how it was run: as §1
# Nakaseomyces glabratus [34] = assay: Antifungal activity against Candida glabrata PMC 0853R after 48 hrs by CLSI broth microdilution method; how it was run: as §1
# Candida albicans [35] = assay: Antifungal activity against Candida albicans PMC 1042R after 48 hrs by CLSI broth microdilution method; how it was run: as §1
# Candida albicans [36] = assay: Antifungal activity against Candida albicans ATCC 24433 after 48 hrs by CLSI broth microdilution method; settings: ATCC 24433, 48 h; how it was run: as §1
# Candida albicans [37] = assay: Antifungal activity against Candida albicans ATCC 3153 after 48 hrs by CLSI broth microdilution method; settings: ATCC 3153, 48 h; how it was run: as §1
# Candida albicans [38] = assay: Antifungal activity against Candida albicans ATCC 10231 after 48 hrs by CLSI broth microdilution method; settings: ATCC 10231, 48 h; how it was run: as §1
# Candida albicans [39] = assay: Antifungal activity against Candida albicans ATCC 76615 after 48 hrs by CLSI broth microdilution method; settings: ATCC 76615, 48 h; how it was run: as §1
# Candida albicans [40] = assay: Antifungal activity against Candida albicans ATCC 10261 after 48 hrs by CLSI broth microdilution method; settings: ATCC 10261, 48 h; how it was run: as §1
compound,measurement,setting,value
OC(Cn1cncn1)(Cn1cncn1)c1ccc(F)cc1F [FLUCONAZOLE],MIC50,Candida albicans [1],0.5 µg/mL
same,MIC50,Candida albicans [2],1 µg/mL
same,MIC50,Candida albicans [3],0.25 µg/mL
same,MIC50,Pichia kudriavzevii [4],16 µg/mL
same,MIC50,Pichia kudriavzevii [5],8 µg/mL
same,MIC50,Candida tropicalis [6],4 µg/mL
same,MIC50,Candida tropicalis [7],1 µg/mL
same,MIC50,Candida parapsilosis [8],1 µg/mL
same,MIC50,Candida parapsilosis [9],2 µg/mL
same,MIC50,Nakaseomyces glabratus [10],1 µg/mL
same,MIC50,Nakaseomyces glabratus [11],16 µg/mL
same,MIC50,Cryptococcus neoformans [12],2 µg/mL
same,MIC50,Cryptococcus neoformans [13],2 µg/mL
same,MIC50,Cryptococcus neoformans [14],4 µg/mL
same,MIC50,Cryptococcus neoformans [15],2 µg/mL
same,MIC50,Cryptococcus neoformans [16],1 µg/mL
same,MIC50,Cryptococcus neoformans [17],4 µg/mL
same,MIC50,Cryptococcus neoformans [18],2 µg/mL
same,MIC50,Cryptococcus neoformans [19],1 µg/mL
same,MIC80,[20],16 µg/mL
same,MIC80,[21],8 µg/mL
same,MIC80,[22],4 µg/mL
same,MIC80,[23],1 µg/mL
same,MIC80,[24],2 µg/mL
same,MIC80,[25],8 µg/mL
same,MIC80,Nannizzia gypsea [26],16 µg/mL
same,MIC80,Nannizzia gypsea [27],16 µg/mL
same,MIC80,Nannizzia gypsea [28],16 µg/mL
same,MIC50,Candida albicans [29],512 µg/mL
same,MIC50,Candida albicans [30],32 µg/mL
same,MIC50,Nakaseomyces glabratus [31],32 µg/mL
same,MIC50,Nakaseomyces glabratus [32],128 µg/mL
same,MIC50,Nakaseomyces glabratus [33],16 µg/mL
same,MIC50,Nakaseomyces glabratus [34],32 µg/mL
same,MIC50,Candida albicans [35],16 µg/mL
same,MIC50,Candida albicans [36],0.5 µg/mL
same,MIC50,Candida albicans [37],16 µg/mL
same,MIC50,Candida albicans [38],2 µg/mL
same,MIC50,Candida albicans [39],0.5 µg/mL
same,MIC50,Candida albicans [40],4 µg/mL

# — ChEMBL document CHEMBL3286116, “Synthesis, biological evaluation and structure-activity correlation study of a series of imidazol-based compounds as Candida albicans inhibitors” (Eur J Med Chem, 2014)
